The first data set addresses T1, Amine oxidase [flavin-containing] A (Homo sapiens, UniProt P21397).
T1 sequence (P21397 whole entry): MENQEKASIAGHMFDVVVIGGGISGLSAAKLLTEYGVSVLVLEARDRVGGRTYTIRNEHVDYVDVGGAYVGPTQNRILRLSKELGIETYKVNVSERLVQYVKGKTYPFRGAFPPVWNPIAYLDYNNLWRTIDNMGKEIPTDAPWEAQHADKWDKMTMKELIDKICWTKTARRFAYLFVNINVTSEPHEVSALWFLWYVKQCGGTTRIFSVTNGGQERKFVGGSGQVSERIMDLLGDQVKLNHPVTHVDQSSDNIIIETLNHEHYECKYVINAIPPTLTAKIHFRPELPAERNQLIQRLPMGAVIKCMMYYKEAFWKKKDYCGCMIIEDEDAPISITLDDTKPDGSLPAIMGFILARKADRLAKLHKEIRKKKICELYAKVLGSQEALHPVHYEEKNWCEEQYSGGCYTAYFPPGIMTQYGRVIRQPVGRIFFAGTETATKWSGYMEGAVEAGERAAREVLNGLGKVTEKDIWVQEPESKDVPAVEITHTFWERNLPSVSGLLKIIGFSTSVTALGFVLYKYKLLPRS
As to the kind of experiment: Ratio of turnover to Km for human MAO-A.
Settings: not given
The method in brief: (§1)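 MAO-A preparation was diluted 1:4 in 20 mM phosphate, pH 7.4, with 20% w/v glycerol and used at 0.17 μM. Four substrate concentrations were used, from 500–62.5 μM solutions in 100 mM sodium phosphate, pH 7.4, after 1 min at 37 °C. Initial rates were taken from the 324 nm amino enone absorbance, read every 3 s for 2 min, in duplicate. Km and TN came from double-reciprocal plots.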
For the compound `CN1CC=C(Oc2ccccc2)CC1`, the Ratio was found to be 2359.
Still for that read-out and setting: under `CN1CC=C(Oc2ccc(C(C)(C)C)cc2)CC1` stands 855; under `CN1CC=C(Cc2ccccc2)CC1`, 139; under `CN1CC=C(Cc2cc3ccccc3c3ccccc23)CC1`, 759.
Turning to `CN1CC=C(Oc2cc3ccccc3c3ccccc23)CC1`, the Ratio is 212.
With `CN1CC=C(Cc2cccc3ccccc23)CC1`, the Ratio is 2590.
Still for that read-out and setting: under `NCCC(=O)c1ccccc1N` [KYNURAMINE] stands 860.
Take `CN1CC=C(Cc2ccc3ccccc3c2)CC1`: the Ratio came out at 3340.
With `CCCCc1ccc(OC2=CCN(C)CC2)cc1`, the Ratio is 1676.
Same read-out and setting: the result for `CN1CC=C(Oc2cccc3ccccc23)CC1` reads 1567; that for `CN1CC=C(Oc2ccc3ccccc3c2)CC1`, 2685; that for `CN1CC=C(c2ccccc2)CC1`, 143.
For `CN1CC=C(Oc2ccc(Cl)cc2Cl)CC1`, the Ratio stood at 3290.
Same read-out and setting: the result for `CN1CC=C(Oc2ccc(-c3ccccc3)cc2)CC1` reads 1710.

The next data set concerns the target T2, Amine oxidase [flavin-containing] B (Bos taurus, UniProt P56560).
T2 sequence (P56560 whole entry): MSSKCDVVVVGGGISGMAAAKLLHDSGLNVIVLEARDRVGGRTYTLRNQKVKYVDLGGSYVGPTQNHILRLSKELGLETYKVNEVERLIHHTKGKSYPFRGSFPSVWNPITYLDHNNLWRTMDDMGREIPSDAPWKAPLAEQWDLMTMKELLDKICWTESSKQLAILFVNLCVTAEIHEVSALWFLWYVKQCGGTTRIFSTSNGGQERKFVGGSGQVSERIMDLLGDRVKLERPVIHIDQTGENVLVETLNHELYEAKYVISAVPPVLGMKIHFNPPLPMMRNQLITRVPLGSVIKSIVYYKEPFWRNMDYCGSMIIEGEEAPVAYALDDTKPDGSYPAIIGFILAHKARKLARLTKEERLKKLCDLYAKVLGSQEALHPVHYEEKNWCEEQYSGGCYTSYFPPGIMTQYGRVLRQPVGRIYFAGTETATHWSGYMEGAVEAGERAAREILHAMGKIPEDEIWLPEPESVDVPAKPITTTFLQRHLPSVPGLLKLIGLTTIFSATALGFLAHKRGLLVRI
As to the kind of experiment: Ratio of turnover to Km for bovine MAO-B. The conditions noted are these: cattle. The method in brief:
(§2)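 Bovine liver mitochondrial MAO-B, partially purified, at 0.087 μM. Four substrate concentrations were used, from 500–62.5 μM solutions in 100 mM sodium phosphate, pH 7.4. Each was equilibrated 1 min at 37 °C before enzyme was added. Amino enone formation was read at 324 nm every 3 s for 2 min, in duplicate. Km and TN came from Lineweaver-Burk double-reciprocal plots of initial rates.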
Turning to `CN1CC=C(Oc2ccccc2)CC1`, the Ratio is recorded as 4151.
On the same count and under the same terms, the result for `CN1CC=C(Oc2ccc(C(C)(C)C)cc2)CC1` reads 395.
On the same count and under the same terms, the result for `CN1CC=C(Cc2ccccc2)CC1` reads 1250.
On the same count and under the same terms, the result for `NCc1ccccc1` [BENZYLAMINE] reads 963.
As for `CN1CC=C(Cc2cccc3ccccc23)CC1`, the Ratio came to 105.
The same measure, in the same setting: the result for `CN1CC=C(Cc2ccc3ccccc3c2)CC1` reads 310.
On the same count and under the same terms, the result for `CCCCc1ccc(OC2=CCN(C)CC2)cc1` reads 1090; that for `CN1CC=C(Oc2cccc3ccccc23)CC1`, 565.
Same read-out and setting: the result for `CN1CC=C(Oc2ccc3ccccc3c2)CC1` reads 1214; that for `CN1CC=C(c2ccccc2)CC1`, 523.
Regarding `CN1CC=C(Oc2ccc(Cl)cc2Cl)CC1`, the Ratio was 1334.
The same measure, in the same setting: the result for `CN1CC=C(Oc2ccc(-c3ccccc3)cc2)CC1` reads 363.

A further data set concerns the target T1, Amine oxidase [flavin-containing] A. As to the kind of experiment: Oxidation by human mono-amine oxidase MAO-A.
Settings: not given
The method in brief:
as §1
Usually Km stands for the substrate concentration at which the rate is half of its maximum. Take `CN1CC=C(Cc2ccccc2)CC1`: the Km amounted to 66 µM.
Same read-out and setting: the result for `CN1CC=C(Cc2cccc3ccccc23)CC1` reads 167 µM; that for `NCCC(=O)c1ccccc1N` [KYNURAMINE], 170 µM; that for `CN1CC=C(Cc2ccc3ccccc3c2)CC1`, 36 µM.

The target of the next data set is T3, MAO-B (Bos taurus, UniProt P56560).
T3 sequence (P56560 whole entry): T2 sequence (P56560 whole entry)
As to the kind of experiment: (§3) Oxidation by bovine mono-amine oxidase B MAO-B. The conditions noted are these: cattle, bovine monoamine oxidase B (MAO-B) enzyme. The method in brief: as §2
Turning to `CN1CC=C(Oc2cc3ccccc3c3ccccc23)CC1`, the Michaelis-Menten constant (Km) is greater than 1000 µM.

The target of the next data set is T2, Amine oxidase [flavin-containing] B. The description is as §3. The conditions noted are these: cattle. The method in brief:
as §2
Turning to `CN1CC=C(Cc2ccccc2)CC1`, the Km is 154 µM.
On the same count and under the same terms, under `NCc1ccccc1` [BENZYLAMINE] stands 290 µM; under `CN1CC=C(Cc2cccc3ccccc23)CC1`, 847 µM.

Another data set concerns the target T1, Amine oxidase [flavin-containing] A. Description: Turnover number (TN) for human mono-amine oxidase MAO-A.
Settings: not given
The method in brief:
as §1
Regarding `CN1CC=C(Oc2ccccc2)CC1`, the TN is recorded as 130 M min-1 M-1.
On to `CN1CC=C(Oc2ccc(C(C)(C)C)cc2)CC1`, for which the TN is on record as 111 M min-1 M-1.
Same read-out and setting: the result for `CN1CC=C(Cc2ccccc2)CC1` reads 9 M min-1 M-1; that for `CN1CC=C(Cc2cc3ccccc3c3ccccc23)CC1`, 365 M min-1 M-1; that for `CN1CC=C(Oc2cc3ccccc3c3ccccc23)CC1`, 59 M min-1 M-1.
Still for that read-out and setting: the result for `CN1CC=C(Cc2cccc3ccccc23)CC1` reads 433 M min-1 M-1; that for `NCCC(=O)c1ccccc1N` [KYNURAMINE], 146 M min-1 M-1; that for `CN1CC=C(Cc2ccc3ccccc3c2)CC1`, 121 M min-1 M-1.
Turning to `CCCCc1ccc(OC2=CCN(C)CC2)cc1`, the TN was 85 M min-1 M-1.
Same read-out and setting: the result for `CN1CC=C(Oc2cccc3ccccc23)CC1` reads 227 M min-1 M-1; that for `CN1CC=C(Oc2ccc3ccccc3c2)CC1`, 207 M min-1 M-1.
On the same count and under the same terms, under `CN1CC=C(c2ccccc2)CC1` stands 20 M min-1 M-1.
Same read-out and setting: under `CN1CC=C(Oc2ccc(Cl)cc2Cl)CC1` stands 95 M min-1 M-1.
For `CN1CC=C(Oc2ccc(-c3ccccc3)cc2)CC1`, the TN is on record as 173 M min-1 M-1.

A further data set has as its target T2, Amine oxidase [flavin-containing] B. Description: Turnover number (TN) for bovine mono-amine oxidase B MAO-B. The conditions noted are these: cattle. The method in brief: as §2
`CN1CC=C(Oc2ccccc2)CC1`: the TN is recorded as 241 M min-1 M-1.
Consider `CN1CC=C(Oc2ccc(C(C)(C)C)cc2)CC1`, for which the TN is given as 22 M min-1 M-1.
The same measure, in the same setting: under `CN1CC=C(Cc2ccccc2)CC1` stands 193 M min-1 M-1.
Still for that read-out and setting: under `CN1CC=C(Cc2cc3ccccc3c3ccccc23)CC1` stands > 53 M min-1 M-1; under `NCc1ccccc1` [BENZYLAMINE], 283 M min-1 M-1; under `CN1CC=C(Oc2cc3ccccc3c3ccccc23)CC1`, > 200 M min-1 M-1.
The same measure, in the same setting: the result for `CN1CC=C(Cc2cccc3ccccc23)CC1` reads 89 M min-1 M-1; that for `CN1CC=C(Cc2ccc3ccccc3c2)CC1`, 276 M min-1 M-1.
Turning to `CCCCc1ccc(OC2=CCN(C)CC2)cc1`, the TN is listed as 92 M min-1 M-1.
In the case of `CN1CC=C(Oc2cccc3ccccc23)CC1`, the TN was 81 M min-1 M-1.
The same measure, in the same setting: the result for `CN1CC=C(Oc2ccc3ccccc3c2)CC1` reads 333 M min-1 M-1; that for `CN1CC=C(c2ccccc2)CC1`, 204 M min-1 M-1; that for `CN1CC=C(Oc2ccc(Cl)cc2Cl)CC1`, 223 M min-1 M-1.
Consider `CN1CC=C(Oc2ccc(-c3ccccc3)cc2)CC1`, for which the TN is on record as 103 M min-1 M-1.

The record behind these values is ChEMBL document CHEMBL1127689, “Novel 4-(aryloxy)tetrahydropyridine analogs of MPTP as monoamine oxidase A and B substrates” (J Med Chem, 1994).
